Screening data deposited in PubChem BioAssay by several laboratories.
Only some compounds are listed: those with a hit (about 1.4% of all), similar ones and a draw of the others.
Myeloid diff 2: induction of myeloid progenitor differentiation, primary screen, cell-based, flow cytometry, MLPCN library | ER-HoxA9 myeloid progenitors, lysozyme-GFP differentiation | calls only at 10 µM | hit rate 1% among 360,000 | AID 624256, 2012;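 active = normalized GFP-positive differentiation at or above the plate's own cutoff, the solvent-only control mean plus 3 SD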;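 also: cells exposed to compound for four days before flow analysis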
T cell modulator: modulators of CD8 T cell-vesicle binding, primary screen, mouse 2C CD8+ T cells, flow cytometry; 2C CD8+ T cell-vesicle binding; active compounds read low; response (vesicle binding), % at 7 µM; hit rate 0.068% among 330,000; AID 2052, 2009;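 active = response, share of CD8 T cells binding vesicles, and their 90th percentile fluorescence all below set limits, cut at about 80% in these data, passing the limit was not always enough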;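 also: values below 100% mean blocked vesicle binding to the CD8+ T cells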
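Material: murine 2C transgenic CD8+ T lymphocytes / Also added: QL9-peptide-loaded Drosophila micro-vesicles bearing Ld, ICAM-1 and B7-1 / Schedule: binding step 1.5 h, 37 °C, antibody labelling 20 min, ice / Signal: flow cytometry, PE anti-B7-1 (FL2) versus Alexa647 anti-CD8 (FL8), PFA-fixed / Evaluation: percent CD8+ FL2 mean versus row control / Benchmarks: naked versus QL9-loaded vesicles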
Vif imaging: HIV Vif self-association inhibitors, primary screen, imaging, HEK293T, single point | HEK293T cells, Vif self-association by quenched fluorescence, 24 h | AID 602346, 2012 | hit rate 0.35% among 340,000 | inhibition, % at 7.49 µM; in the data active = inhibition above about 50%, passing the limit was not always enough
CASP6 VEID inh: human caspase-6 inhibitors, primary screen, biochemical, VEID-R110 fluorescence, single point, set 2 | hit rate 0.53% among 350,000 | AID 686996, 2013 | inhibition, % at 12.5 µM | P55212 | purified caspase-6, Z-VEID-R110 cleavage fluorescence;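 active = mean inhibition across replicates at least about 35%, with every replicate also reaching that limit, limit read from the data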
Target sequence (P55212 24-179 limits assumed): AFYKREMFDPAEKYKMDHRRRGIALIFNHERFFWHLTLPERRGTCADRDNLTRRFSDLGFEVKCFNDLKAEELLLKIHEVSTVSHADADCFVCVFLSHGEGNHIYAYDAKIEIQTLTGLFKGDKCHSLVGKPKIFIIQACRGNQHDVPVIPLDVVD
Target sequence (P55212 194-293 limits assumed): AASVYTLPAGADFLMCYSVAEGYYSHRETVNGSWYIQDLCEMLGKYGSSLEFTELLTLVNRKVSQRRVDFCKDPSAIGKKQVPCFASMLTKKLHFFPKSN
Myeloid diff: inducers of myeloid progenitor differentiation, confirmation, cell-based, GFP/Mac1 flow cytometry, cherry pick 01; hit rate 2% among 2,300; calls only; AID 651706, 2012; shares compounds with Myeloid diff 2; ER-HoxA9 myeloid progenitors, GFP/Mac1 double-positive flow;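 active = share of green or green-and-red cells above 9 and 9% in run 1 or 4 and 3% in run 2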
GFP autofluor: flagged as fluorescent in myeloid differentiation counter-screen; shares compounds with Myeloid diff 2; ER-HoxA9 myeloid progenitors, no estrogen, GFP autofluorescence flow cytometry; vehicle wells 0%, positive control 100%; fluorescence response, % (concentration not given with the values); hit rate 7.4% among 2,300; AID 651707;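 active = over 5% cells positive for green fluorescent reporter, or over 2% positive for both it and APC stain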
Large screens that a line does not name were inactive (follow-up assays come after a bar, where shown).

Cc1ccc(S(=O)(=O)N2CCOCC2)cc1NC(=O)COC(=O)/C=C/c1ccc(F)cc1	none | Myeloid diff inactive | GFP autofluor inactive
O=C(NC[C@H]1CC[C@@H]2[C@@H](CN2S(=O)(=O)c2ccccc2[N+](=O)[O-])O1)c1cccnc1	none (no result: Myeloid diff 2, T cell modulator, Vif imaging)
COc1ccc2c3c([nH]c2c1)[C@H](CO)N(C(=O)c1cccnc1)CC31CCN(C(=O)c2cccnc2)CC1	none (no result: Myeloid diff 2, T cell modulator, Vif imaging)
Cc1nc(C)c(/C(O)=C/c2nc3ccccc3oc2=O)s1	Myeloid diff 2 active | Myeloid diff inactive | GFP autofluor inactive
c1ccc(Cc2nn3c(Cn4nnc5ccccc54)nnc3s2)cc1	none (no result: CASP6 VEID inh) | Myeloid diff inactive | GFP autofluor inactive
COCCCNc1nc2cc(OC)c(OC)cc2c2nc(-c3ccccc3)nn12	Myeloid diff 2 active | Myeloid diff inactive | GFP autofluor inactive
COc1ccc(CCn2c(=S)[nH]c3cc(C(=O)NCc4ccco4)ccc3c2=O)cc1OC	none (no result: CASP6 VEID inh) | Myeloid diff inactive | GFP autofluor inactive
COc1ccccc1OCCn1c(=O)oc2ccc(C)cc21	Myeloid diff 2 active | Myeloid diff inactive | GFP autofluor inactive
COc1ccc(-n2nnnc2SCC(=O)Nc2nnc(C)s2)cc1	Myeloid diff 2 active | Myeloid diff inactive | GFP autofluor inactive
NNC(=O)c1cccc(COc2cccc(Br)c2)c1	none (no result: CASP6 VEID inh)
O=C(NCC[C@H]1CC[C@@H](NS(=O)(=O)c2ccc(Cl)cc2)[C@H](CO)O1)Nc1ccc(F)cc1	none (no result: Myeloid diff 2, T cell modulator, Vif imaging)
COc1ccccc1C1CC(c2ccccc2)=NN1S(=O)(=O)c1ccccc1 (centres undefined)	none
CCCCC#Cc1ccc2c(c1)COc1c3ccccc3nn1-2	none (no result: Vif imaging)
CCOc1ccccc1C(C(=O)NCCOC)N(CCOC)C(=O)Cn1nnc2ccccc21 (centres undefined)	none | Myeloid diff inactive | GFP autofluor inactive
C[C@H]1CN([C@@H](C)CO)C(=O)Cc2cc(NC(=O)CCCCCC(=O)Nc3ccccc3N)ccc2O[C@H]1CN(C)CC1CCCCC1	none (no result: Myeloid diff 2, T cell modulator, Vif imaging)
COc1ccc(C[C@H]2CCc3cnnn3COC[C@H](Cc3ccccc3)NC2=O)cc1	none (no result: Myeloid diff 2, T cell modulator, Vif imaging)
COC(=O)CCCCCN1C(=O)NC(c2ccccc2)C(C(=O)OCc2ccccc2)=C1C (centres undefined)	none (no result: T cell modulator) | Myeloid diff inactive | GFP autofluor inactive
Cc1cnc(NC(=O)Cc2ccccc2Cl)s1	none | Myeloid diff inactive | GFP autofluor inactive
CCCCc1c(CCC)c(=N)c2ccccc2n1C	none (no result: CASP6 VEID inh) | Myeloid diff inactive | GFP autofluor inactive
COc1ccc(C2=NOC(Cn3nc(-c4ccccc4)cc3C(=O)NCc3cccs3)C2)cc1 (centres undefined)	none | Myeloid diff inactive | GFP autofluor inactive
CCSCCC(NC1=CC(=O)CC(C)(C)C1)C(=O)O (centres undefined)	Myeloid diff 2 active (no result: CASP6 VEID inh) | Myeloid diff inactive | GFP autofluor inactive
CCC/C=C/c1ccc(CN2C(CC(C)C)C(=O)N(Cc3cn(CCC4OCCO4)nn3)CCS2(=O)=O)cc1 (centres undefined)	none (no result: T cell modulator, CASP6 VEID inh)
O=C(Nc1cccc(NC(=O)c2nccc3ccccc23)c1)c1ccco1	Myeloid diff 2 active | Myeloid diff inactive | GFP autofluor inactive
Cc1ccc(NC(=S)NC2CCN(Cc3ccccc3)CC2)cc1	none (no result: CASP6 VEID inh)
C[C@@H]1CN([C@@H](C)CO)C(=O)Cc2cc(NS(=O)(=O)c3cccs3)ccc2O[C@@H]1CN(C)Cc1ccc(Oc2ccccc2)cc1	none (no result: Myeloid diff 2, T cell modulator, Vif imaging)
COc1ccc(/C=C/c2cccc[n+]2C)c(O)c1	none | Myeloid diff active | GFP autofluor inactive
COc1ccccc1C#Cc1ccc2c(c1)O[C@@H](CN(C)Cc1ccccc1)[C@@H](C)CN([C@H](C)CO)S2(=O)=O	none (no result: Myeloid diff 2, T cell modulator, Vif imaging)
O=C(Nc1cccc2ncccc12)c1ccc([N+](=O)[O-])o1	Myeloid diff 2 active | Myeloid diff inactive | GFP autofluor inactive
Cn1c(=O)c2cc(NC(=S)NC3CCCCC3)ccc2n1Cc1ccc(F)cc1	none (no result: T cell modulator)
O=C(C[C@H]1C=C[C@@H](NC(=O)CC2CC2)[C@H](CO)O1)NCc1ccccc1	none (no result: Myeloid diff 2, T cell modulator, Vif imaging)
C=CCC[C@@H](CCCCC)OC(=O)/C=C/[C@H](O)[C@@H](O)C[C@H](O)CC=C	Myeloid diff 2 active (no result: T cell modulator, Vif imaging) | Myeloid diff inactive | GFP autofluor inactive
CCOC(=O)c1ccc(NC(=O)C(CC)(CC)C(=O)OCC)cc1	none (no result: CASP6 VEID inh) | Myeloid diff inactive | GFP autofluor inactive
